Test results published in ChEMBL document CHEMBL4513216, “Probing the Open Global Health Chemical Diversity Library for Multistage-Active Starting Points for Next-Generation Antimalarials” (ACS Infect Dis, 2020).

Test: Toxicity liver stage against HepG2, at 10uM
Type: cell-based
Set-up: test concentration 10 uM, cell line HepG2-A16-CD81EGFP
Conditions: human, HepG2-A16-CD81EGFP cells; read-out: INHIBITION
How it was run: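 Uninfected HepG2-A16-CD81EGFP cells, 3 × 10^3 per well, 1536-well, plated on prespotted compound at 10 μM final, parasite-free screening media added to match infected plates; puromycin 10 μM positive, DMSO 0.5% negative; run in parallel with 48 h PbLuc assay at 37 °C, 5% CO2; viability by CellTiter-Glo luminescence, normalized to controls.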

| Structure (SMILES) | cytotoxicity at 10 µM |
| --- | --- |
| Cc1ncc(CN(C)Cc2nc3cc(Cl)ccc3n2C)s1 | -42.9% |
| CCCc1nc2c(c(C)c(C)n2Cc2cccnc2)c(N)c1CC | 15% |
| CCC(C)NC(=O)c1snnc1-c1ccc(OC)cc1 (stereo not given) | 6.93% |
| Cn1ccc2c(NC(=O)Cn3ncc4c(c3=O)CCCC4)cccc21 | 2.33% |
| CC(C)C1SCC(=O)Nc2c1c(O)nn2C1CCCCC1 (stereo not given) | 2.42% |
| O=C(C1=COCCO1)N1CC(Oc2nc3c(Cl)cccc3s2)C1 | 38.2% |
| O=C(NCc1ccccc1)N1CCC(Oc2ncccc2Br)CC1 | 18.3% |
| Cc1csc(C(=O)N2CC(S(=O)(=O)C3CCCCC3)C2)c1 | -2.83% |
| O=C(c1cnccn1)N1C[C@@H](c2ccccc2)[C@@]2(CCNC2=O)C1 | -1.59% |
| CCN(C)C(=O)c1cnc(-c2noc3cc(N4CCCCC4)ccc23)s1 | 48.6% |
| CCOCC1c2c(ncn2C(C)C)CCN1C(=O)C1CC1 (stereo not given) | 10.5% |
| Cc1ccc(C(=O)N2C[C@@H]3CN(c4ncccn4)C[C@@H]3C2)cn1 | 6.86% |
| O=C(NC1CC1)c1cc2c(nc1O)CC(c1cccs1)CC2=O (stereo not given) | 86.1% |
| CSC1=Nc2c(cnn2-c2ccccc2)C2=NCCCN12 | 8.85% |
| CCn1cc(CNC(=O)c2nn(CC)cc2Br)cn1 | 47.1% |
| Cn1nc(C(=O)NCc2cccnc2)c2c1CCS(=O)(=O)C2 | 6.09% |
| c1cnc(N2CCC(c3csc(Nc4cnccn4)n3)CC2)nc1 | 34% |
| Fc1cccc(Nc2nc(N3CCCC3)nc3c2CNCC3)c1 | -18% |
| NCC(=O)N1CCC(c2cccc(Oc3ccccc3)n2)CC1 | 9.43% |
| CSc1ccc(CN2C[C@@H]3CC[C@@](O)(c4ccc(C)cn4)[C@@H]3C2)cc1 | -15.7% |
| CC(C)C1=NOC2(CCN(Cc3c[nH]c4ccccc34)CC2)C1 | 3.46% |
| CC(C)CSCCN1CCCN(S(C)(=O)=O)CC1 | -8.17% |

| Structure (SMILES) | cytotoxicity at 10 µM |
| --- | --- |
| CCN(CC)c1ncc(Cl)c(C(=O)NC2CCc3nccn3C2)n1 (stereo not given) | -49.5% |
| COc1ccc(CNCCC(=O)N2CCc3sccc3C2)cc1O | 4.48% |
| CC(C)(C)NC(=O)CN1CCCNCC1 | -145% |
| CN(Cc1ccccc1F)Cc1cc2c(cc1Br)OCCO2 | -139% |
| CC(C)(C)n1ncc(NCCc2ccccc2C(F)(F)F)c(Cl)c1=O | 57% |
| CC(C)c1nnc(NC(=O)Cc2csc(-c3nnc[nH]3)n2)s1 | -47.2% |
| Cc1c(CS(C)(=O)=O)cccc1NCCCC1CCCC1 | 17.5% |
| Cc1nc(CN2CCc3c(nc(C4CC4)n3C)C2)nc2ccccc12 | 7.36% |
| CN(CC(=O)Nc1nc2c(s1)CCCCCC2)C(=O)c1ccco1 | 37.9% |
| O=C(NC1CCC(N2C(=O)CCC2=O)CC1)c1c[nH]c2ccccc12 (stereo not given) | -2.06% |
| Cc1c(CN2CCCC(C(=O)Nc3ccccc3)C2)cc(C#N)n1C (stereo not given) | 6.75% |
| Cc1nn(C)c(NC(=O)C2SCCc3ccccc32)c1C (stereo not given) | 45.8% |
| CCC(CNC(=O)c1c(C)nn(C)c1OC)Oc1ccccc1 (stereo not given) | -4.89% |
| Cc1nc(CN2CCN(C(=O)CCc3cccc(Cl)c3)CC2)no1 | 2.93% |
| O=S(=O)(c1ccc(Cl)cc1)N1CCN(CCCn2ccnc2)CC1 | -6.18% |
| CN1CCN(c2cc(CNCc3cccc4c3OCO4)ccn2)CC1 | -5.31% |
| Cc1nc(C)n(CC2CCCN2CC(=O)N(C)Cc2ccc(C)o2)n1 (stereo not given) | 8.52% |
| CCSc1cc(C(=O)NCc2ccc(C(=O)NC)cc2)ccn1 | 32.6% |
| Clc1cc(CN2CCCC(Cn3cncn3)C2)c2ncccc2c1 (stereo not given) | 6.64% |
| CN(Cc1cccc(F)c1)C(=O)CN1CCCC(Cn2cncn2)C1 (stereo not given) | 4.64% |
| O=S(=O)(N1CCOCC1)N1CCc2sccc2C1 | -92.3% |
| CC(C)(C)CC(=O)NC(C)(C(N)=O)c1cccc(Cl)c1 (stereo not given) | 11.5% |

| Structure (SMILES) | cytotoxicity at 10 µM |
| --- | --- |
| c1ccc(N2CCCC2)c(NCc2ccncc2)c1 | -0.289% |
| CCN1CCN(c2ccc(C(=O)NCCOC)cc2F)CC1 | 1.12% |
| CN1CCN(C2CCN(c3cnc4ccccc4n3)CC2)C1=O | 27.4% |
| NC(=O)c1cccc(CCNCc2cnc(-c3cccs3)s2)c1 | 2.49% |
| Cc1ccc2cc(C(=O)NCCN3CCS(=O)(=O)CC3)c(C)nc2c1 | 10.5% |
| CCS(=O)(=O)c1ccc(CNc2c(Cl)cccc2C#N)cc1 | -50.6% |
| O=C(NCc1nnc2n1CCC2)N1CCC2(CCCCC2)CC1 | 11% |
| Cc1cc(CN2CC[C@H]3C[C@H](c4nc(C5CC5)cs4)O[C@@H]3C2)no1 | -97.6% |
| Cc1nc(-c2ccccc2)nc2c1CCN(Cc1nccn1C)CC2 | -118% |
| CC(=O)NCC(=O)N1CCN(Cc2ccncc2)c2ncccc2C1 | -90.3% |
| Cc1cccc(CN2CC[C@H]3C[C@@H](C)O[C@@H]3C2)n1 | -65.5% |
| COc1cc(N2CC[C@H](O)[C@@H]2Cc2ccccc2)ncn1 | -75% |
| CC(C)Nc1ncnc2c1CCN(C(=O)N1CCOCC1)CC2 | -74% |
| CC[C@@H](C)[C@@H](N)C(=O)Nc1cccc(-c2cnc(N(C)C)nc2)c1 | -4.78% |
| Nc1cc(N2CCCC(CO)(Cc3ccccc3F)C2)nc(N)n1 (stereo not given) | 12.8% |
| Cn1cnc2cc(C(=O)N3CCN(CCO)[C@@H]4CS(=O)(=O)C[C@@H]43)ccc21 | 2.74% |
| Cc1ccccc1N1CCCN(C(=O)CCCn2ccnc2C)CC1 | -3.3% |
| COc1ccc2c(c1)OCC(Cc1ccc(N)nc1C)C2 (stereo not given) | 21.8% |
| CS(=O)(=O)N1C[C@H]2CNC[C@@]2(C(=O)NCCCc2ccccc2)C1 | 0.334% |
| COC(=O)N1CCC2(CC1)N=C(CCC(C)C)NC2=O | -2.77% |
| Fc1ccccc1Cc1noc(CN2CCC(N3CCSCC3)CC2)n1 | -6.47% |
| Cc1n[nH]c(C)c1CCNC(=O)C1CCCN(CC(N)=O)C1 (stereo not given) | -0.653% |

| Structure (SMILES) | cytotoxicity at 10 µM |
| --- | --- |
| Cc1cc(N(C)CCCn2cccn2)nc(N)n1 | 0.423% |
| CCCc1cnc(C)nc1N1CCC(Cc2ccc(CO)cc2)C1 (stereo not given) | -2.36% |
| Cc1nc2cc(OCc3nc(C(=O)NC(C)(CO)CO)co3)ccc2s1 | 47.6% |
| FC(F)(F)c1ccccc1CCC1CCCN(Cc2cscn2)C1 (stereo not given) | 2.28% |
| COCc1noc(-c2ccc(N3CCC[C@H]3CO)nc2)n1 | -8.26% |
| Cc1noc(-c2ccc(N3CCC(C(=O)N4CCCC4)CC3)nc2)n1 | 6.5% |
| O=C1CCCN1CCCC(=O)N1CCCCC1c1ccc(F)cc1 (stereo not given) | -43.2% |
| Cc1cccc(C(C)C)c1NC(=O)CN(C)C(C)c1nccs1 (stereo not given) | -129% |
| Fc1ccccc1CN1CCCC2(CCN(c3ncccn3)C2)C1 (stereo not given) | -104% |
| COc1ccnc(CN2CCCC(CCc3ccccc3)C2)c1OC (stereo not given) | 0.979% |
| O=C(c1n[nH]cc1Cl)N1CCOC(Cc2cccc(C(F)(F)F)c2)C1 (stereo not given) | 4.19% |
| CC(C)C1CN(C(=O)c2cc(=O)[nH]c(=O)[nH]2)CCCN1CC1CC1 (stereo not given) | -2.42% |
| COCCCN1C(=O)CC[C@H]2CN(Cc3cc4ccccc4o3)CC[C@H]21 | 23.8% |
| Cc1cc(C(F)(F)F)nc(N2CCN(Cc3nccn3C)CC2)n1 | -4.28% |
| CNc1cc(C)nc(N2Cc3cnn(Cc4ccc(F)cc4)c3C2)n1 | 4.03% |
| Cc1cc(N(C)Cc2cc(C(C)(C)C)n[nH]2)nc(-c2cccnc2)n1 | 19.9% |
| O=C(Cc1cccs1)N1CCCC(CNS(=O)(=O)Cc2ccccc2)C1 (stereo not given) | 5.78% |
| Cc1nonc1CN(C)c1nc(-c2ccco2)nc2c1CCN(C)CC2 | -0.274% |
| CN(CC1CCN(c2ccccc2)C1)c1ccc(Cn2ccnc2)cn1 (stereo not given) | -142% |
| Cc1nc(N)cc(N2CCCC(COc3cccc(F)c3)C2)n1 (stereo not given) | -1.53% |
| O=C(CCn1cc(Cl)cn1)N1CCC2(CC1)[C@H](O)C[C@@H]2OCCO | 19.6% |
| COCCN(Cc1ccccc1C)c1nc(C)nc2oc(C)nc12 | -51.8% |

| Structure (SMILES) | cytotoxicity at 10 µM |
| --- | --- |
| CC(=O)c1cnc(NCC2OCCc3ccccc32)nc1C (stereo not given) | -48.9% |
| CCC(C)c1ccc(NC(=O)C2CCN(C(=O)N(C)C)CC2)cc1 (stereo not given) | -7.29% |
| Cc1cnc(C)c(N2CCN(CCCc3ccncc3)CC2)n1 | -15.4% |
| COCCCC1(CO)CCCN(Cc2nccs2)C1 (stereo not given) | 2.43% |
| COc1ccc(Oc2ncccc2F)cc1CN1CCCC1 | 2.09% |
| O=C1CC2(CCN(CCCF)CC2)CN1Cc1cc(F)cc(F)c1 | 16.3% |
| Cn1ccc(C(=O)N2CCCC(Cc3cccc4ncccc34)C2)n1 (stereo not given) | 22.1% |
| c1cc(OCc2ccc3c(c2)OCO3)ccc1CNC1CC1 | 4.7% |
| CN(C)c1ccc(CNC2=NCCCN2)cc1 | -39.9% |
| c1cc2nccc(CC3CCCN(Cc4c[nH]cn4)CC3)c2cn1 (stereo not given) | -5.11% |
| Cc1cccc(CN2CCc3c(COCC(=O)N(C)C)nn(C)c3C2)n1 | -120% |
| Cc1ccc(N2CC[C@H]3CN(C(=O)c4ccn(C)n4)C[C@H]3C2)nn1 | -102% |
| Cn1ccnc1NC[C@@H]1CCC[C@@H]2CN(CC3CC3)C[C@@H]21 | 16% |
| c1ccc(N2CCOC3(CCCN(c4ncccn4)C3)C2)nc1 (stereo not given) | -103% |
| O=S1(=O)c2ccccc2C2(CCN(Cc3cccnc3)C2)N1CC1CC1 (stereo not given) | -68.7% |
| c1ccc(-c2cc(CNCCCC3CCOC3)c3nnnn3c2)cc1 (stereo not given) | -22.3% |
| NCc1ccc(OC(F)F)cc1OC(F)F | -43% |
| Cc1n[nH]c2ncc(CNC3CCCN(c4ncccn4)C3)cc12 (stereo not given) | 23.6% |
| O=C(NCc1cccnc1)[C@H]1CC[C@@H]2[C@@H](CCN2c2ncccn2)O1 | -82.2% |
| O=C(c1ccoc1)N1CCC2(CC1)COC(COc1ccccn1)C2 (stereo not given) | -123% |
| O=C1CCCC2=Nc3nonc3NC(c3cc(Cl)ccc3F)C12 (stereo not given) | 35.5% |
| CS(=O)(=O)c1ccc(CN2C[C@@H]3CC[C@H]2CN(c2ncccn2)C3)cc1 | 0.345% |
